This is a sample that favours compounds with a hit; in the whole collection about 2.9% have one here.
ABHD4 inh: inhibitors of mouse ABHD4; Q8VD66; 0.54% of 370,000 active; AID 720543; inhibition, % at 8.92 µM; purified mABHD4, FP-Rh probe fluorescence polarization;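 active = inhibition exceeding the mean over every tested compound plus 3 SD, cut at about 30% in these data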
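Assay system: mouse ABHD4 enzyme, wild type / Also added: fluorescent activity-based probe FP-Rh / Doses: single nominal dose of 8.92 µM, 0.89% DMSO final / Timing: 45 min compound pre-incubation plus 60 min probe step, 25 °C / Signal: FP readout, ex 525 nm / em 598 nm / Control set: S159A mutant/DMSO as 100%, compound-well median as 0%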
TCR-CD3 inh: blocks the human TCR-CD3 interaction. TAMRA-labeled TCR probe fluorescence, biochemical. inhibition, % at 9.4 µM. 0.37% of 360,000 active; in the data active = inhibition above about 19%;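 also: recombinant mutant TCR 2C K166C tagged with TAMRA read by polarization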
PAD4 FP inh: inhibitors of human PAD4 | AID 485272 | 0.41% of 330,000 active | recombinant PAD4, RCA probe fluorescence polarization | inhibition, % at 6.36 µM | Q9UM07;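 active = percent inhibition above a cutoff equal to the mean of all tested compounds plus 3 SD, cut at about 15% in these data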
PRMT1 FP inh: blocks human protein arginine methyltransferase 1 | recombinant PRMT1, activity-based probe fluorescence polarization | inhibition, % at 2.79 µM | 1.3% of 370,000 active;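 active = inhibition above about 21% made by adding two undisclosed values, limit read from the data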
HTRA1 inh: blocks human HTRA1 serine peptidase; inhibition, % at 5.96 µM; 0.5% of 340,000 active; Q92743; recombinant HTRA1, FP-rhodamine activity-based probe, fluorescence polarization; in the data active = inhibition above about 36%
SIAE primary: human SIAE inhibition, primary screen; Q9HAT2; SIAE FP-Rh probe binding, fluorescence polarization; inhibition, % at 9.66 µM; 0.69% of 370,000 active; AID 1053197;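 active = inhibition above a cutoff: mean of compounds within the control limits plus 3 SD of those, cut at about 17% in these data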
Target sequence (Q9HAT2 whole entry, looked up): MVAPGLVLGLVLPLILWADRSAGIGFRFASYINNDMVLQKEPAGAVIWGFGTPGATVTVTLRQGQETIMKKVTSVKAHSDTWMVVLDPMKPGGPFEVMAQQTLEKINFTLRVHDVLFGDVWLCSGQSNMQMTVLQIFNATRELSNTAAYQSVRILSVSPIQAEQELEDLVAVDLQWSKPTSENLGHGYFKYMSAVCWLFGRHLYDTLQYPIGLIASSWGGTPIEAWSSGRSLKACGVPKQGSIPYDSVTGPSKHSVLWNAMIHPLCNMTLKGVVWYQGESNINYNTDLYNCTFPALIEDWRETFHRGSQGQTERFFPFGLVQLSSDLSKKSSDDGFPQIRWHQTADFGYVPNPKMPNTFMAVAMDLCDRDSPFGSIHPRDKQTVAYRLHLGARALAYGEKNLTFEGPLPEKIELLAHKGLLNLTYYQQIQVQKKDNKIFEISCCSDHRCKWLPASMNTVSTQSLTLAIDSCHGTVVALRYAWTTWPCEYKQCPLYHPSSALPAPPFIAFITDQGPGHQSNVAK
PRMT1 inh conf: PRMT1 (human) inhibition, FP confirmation. shares compounds with PRMT1 FP inh. recombinant His-PRMT1, activity-based probe fluorescence polarization. inhibition, % at 2.79 µM. 42% of 3,300 active. AID 687036;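 active = mean inhibition across replicates above the hit cutoff derived for the earlier primary screen, cut at about 22% in these data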
Hits are given with their value.

COCCNC(=O)c1cccc(OC2CCN(Cc3ccc(F)c(OC)c3)CC2)c1 was read as ABHD4 inh inactive, TCR-CD3 inh inactive, PAD4 FP inh inactive, PRMT1 FP inh inactive, HTRA1 inh inactive and SIAE primary inactive.
For COc1ccc(C2c3cc(OC)c(OC)cc3CCN2C2CC(=O)N(c3ccccc3)C2=O)cc1OC (centres undefined) the results were ABHD4 inh inactive, TCR-CD3 inh inactive, PAD4 FP inh inactive, PRMT1 FP inh 41.5, HTRA1 inh inactive, SIAE primary inactive and PRMT1 inh conf inactive.
For O=C(c1cccc(I)c1)N1CCC(Oc2cccnc2)CC1 the results were ABHD4 inh inactive, PRMT1 FP inh inactive and SIAE primary inactive.
Screening Cc1cc(NS(=O)(=O)c2ccc(NC(=O)CSc3nnc(-c4ccncc4)n3Cc3ccco3)cc2)nc(C)n1 returned ABHD4 inh inactive, PRMT1 FP inh 32.8, SIAE primary inactive and PRMT1 inh conf inactive.
Screening O=C(Nc1ccc(F)c(Cl)c1)C1Cc2c(-c3ccc(Cl)cc3)ccnc2O1 (centres undefined) returned ABHD4 inh inactive, TCR-CD3 inh inactive, PRMT1 FP inh inactive and SIAE primary inactive.
For NC(=O)c1ccc(NC(=O)COC(=O)/C=C/c2ccc(Br)o2)cc1 the results were ABHD4 inh inactive, TCR-CD3 inh inactive, PAD4 FP inh inactive, PRMT1 FP inh 36, HTRA1 inh inactive, SIAE primary inactive and PRMT1 inh conf inactive.
COC(=O)[C@]12C[C@H](CC(=O)N3CCCC3)C(=O)N(Cc3ccc(Cl)cc3Cl)C1=C[C@H](COCc1ccccc1)O[C@@H]2C was read as ABHD4 inh inactive, PRMT1 FP inh inactive and SIAE primary inactive.
For Cc1ccc(/C=N/N2CCN(Cc3ccc(Cl)cc3)CC2)o1 the results were ABHD4 inh inactive, TCR-CD3 inh inactive, PAD4 FP inh inactive, PRMT1 FP inh 42, HTRA1 inh inactive, SIAE primary inactive and PRMT1 inh conf inactive.
For CN(CCCOC(=O)c1cc2ccccc2o1)C1CN(Cc2cn(Cc3ccc([N+](=O)[O-])cc3)nn2)S(=O)(=O)C1 (centres undefined) the results were ABHD4 inh inactive, PRMT1 FP inh inactive and SIAE primary inactive.
Cc1cc2cc(C(c3nnnn3Cc3ccco3)N3CCc4ccccc4C3)c(=O)[nH]c2cc1C (centres undefined) was read as ABHD4 inh inactive, TCR-CD3 inh inactive, PAD4 FP inh inactive, PRMT1 FP inh 69, HTRA1 inh inactive, SIAE primary inactive and PRMT1 inh conf 66.
Screening N#Cc1c([N+](=O)[O-])cc([N+](=O)[O-])cc1S(=O)(=O)Cc1ccccc1 returned ABHD4 inh inactive, TCR-CD3 inh inactive, PAD4 FP inh inactive, PRMT1 FP inh 72, HTRA1 inh inactive, SIAE primary inactive and PRMT1 inh conf 61.
For CC(OP(=O)(O)C(NC(=O)[C@H](Cc1ccc(O)cc1)NC(=O)OC(C)(C)C)C(C)C)C(=O)O (some centres undefined) the results were ABHD4 inh inactive, PRMT1 FP inh inactive and SIAE primary inactive.
Screening CCC(=O)NC(c1ccco1)c1cc(Cl)c2ccccc2c1O (centres undefined) returned ABHD4 inh inactive, TCR-CD3 inh inactive, PAD4 FP inh inactive, PRMT1 FP inh inactive, HTRA1 inh inactive and SIAE primary inactive.
For Cc1ccc(-c2c(C(=O)NC3CCCC3)oc(=O)c3ccccc23)cc1 the results were ABHD4 inh inactive, PRMT1 FP inh inactive and SIAE primary inactive.
For CN(CCCN1CCOCC1)C(=O)c1cc(COc2ccc(F)cc2F)on1 the results were ABHD4 inh inactive, TCR-CD3 inh inactive, PAD4 FP inh inactive, PRMT1 FP inh 29.1, HTRA1 inh inactive, SIAE primary inactive and PRMT1 inh conf inactive.
Screening CC(=O)N[C@@H]1C[C@@H]2O[C@H](CO)CC[C@@H]2O[C@@H]1CCc1ccc(C#CC2(O)CCCC2)cc1 returned ABHD4 inh inactive, PRMT1 FP inh inactive and SIAE primary inactive.
For CCCC(c1nnnn1CCOC)N(Cc1cc2cc(C)c(C)cc2[nH]c1=O)CC1CCCO1 (centres undefined) the results were ABHD4 inh inactive, TCR-CD3 inh inactive, PAD4 FP inh inactive, PRMT1 FP inh 26.4, HTRA1 inh inactive, SIAE primary inactive and PRMT1 inh conf inactive.
`Cc1cccc(N2C(=O)CC(n3ccnc3)C2=O)c1C` (centres undefined) gave ABHD4 inh inactive, TCR-CD3 inh inactive, PAD4 FP inh inactive, PRMT1 FP inh 36, HTRA1 inh inactive, SIAE primary inactive and PRMT1 inh conf inactive.
For Cc1ccccc1NC(=O)CSC(N)=O the results were ABHD4 inh inactive, TCR-CD3 inh inactive, PAD4 FP inh inactive, PRMT1 FP inh 75.3, HTRA1 inh inactive, SIAE primary inactive and PRMT1 inh conf 89.6.
Screening Cc1cc2c(=Cc3ccc(N(C)C)cc3)c3ccccc3n2[n+]1C returned ABHD4 inh inactive, TCR-CD3 inh inactive, PRMT1 FP inh inactive, HTRA1 inh inactive and SIAE primary inactive.
`CCC[C@@H](/C=C/C(=O)OC(C)(C)C)Sc1ccc(N)cc1` gave ABHD4 inh inactive, PRMT1 FP inh inactive and SIAE primary inactive.
For CC(C)CNc1cccc2c1S(=O)(=O)N(Cc1cn(Cc3cccc(F)c3)nn1)Cc1ccccc1O2 the results were ABHD4 inh inactive, PRMT1 FP inh inactive and SIAE primary inactive.
Screening CCc1ccccc1N1CSC2=C(C#N)C(c3ccccc3F)CC(=O)N2C1 (centres undefined) returned ABHD4 inh inactive, TCR-CD3 inh inactive, PAD4 FP inh inactive, PRMT1 FP inh 54, HTRA1 inh inactive, SIAE primary inactive and PRMT1 inh conf 42.
Screening Cc1occc1-c1nnc(SCC(=O)Nc2ccccn2)n1-c1ccccc1 returned ABHD4 inh inactive, PRMT1 FP inh inactive and SIAE primary inactive.
`COc1ccccc1CCn1cnc(-c2cccc(F)c2)c1C(C)C` gave ABHD4 inh inactive, TCR-CD3 inh inactive, PRMT1 FP inh inactive and SIAE primary inactive.
For CCCOc1ccc(N2C(=O)CC(N3CCCC(C(=O)N4CCCC4)C3)C2=O)cc1 (centres undefined) the results were ABHD4 inh inactive, TCR-CD3 inh inactive, PAD4 FP inh inactive, PRMT1 FP inh 39.0, HTRA1 inh inactive, SIAE primary inactive and PRMT1 inh conf inactive.
Cc1ccc(C2C3=C(CCCC3=O)Nc3[nH]c(=S)[nH]c(=O)c32)cc1 (centres undefined) was read as ABHD4 inh inactive, TCR-CD3 inh inactive, PAD4 FP inh inactive, PRMT1 FP inh inactive, HTRA1 inh inactive and SIAE primary inactive.
Cc1oc(=O)c(NC(=O)c2cccc(Cl)c2)cc1C(=O)c1ccccc1 was read as ABHD4 inh inactive, TCR-CD3 inh inactive, PAD4 FP inh inactive, PRMT1 FP inh 51.5, HTRA1 inh inactive, SIAE primary inactive and PRMT1 inh conf 24.0.
